LANA-H2B inh = blocks KSHV LANA binding to histone H2A/H2B | cell-free LANA-H2A/H2B peptide, fluorescence polarization | inhibition, % (concentration not given with the values) | 0.6% of 320,000 active; in the data active means inhibition mostly above about 10%, no sharp cut-off; inactive means mostly below about 6.7%
GASC-1 inh = blocks human GASC-1 demethylase activity; Q9H3R0; GST-JMJD2C(1-420) H3K9me3 demethylation, DELFIA europium; inhibition, % at 2.35 µM; 0.069% of 330,000 active; AID 2099;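 active means more than half of a compound's replicate wells show inhibition beyond 50%, single wells judged on their own value; inconclusive means some, but no more than half, of replicates pass 50% inhibition; inactive means no replicate passes 50% inhibition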;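 further: signal counts dimethyl H3K9 product captured on neutravidin plate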
Target sequence (Q9H3R0 1-420 limits assumed): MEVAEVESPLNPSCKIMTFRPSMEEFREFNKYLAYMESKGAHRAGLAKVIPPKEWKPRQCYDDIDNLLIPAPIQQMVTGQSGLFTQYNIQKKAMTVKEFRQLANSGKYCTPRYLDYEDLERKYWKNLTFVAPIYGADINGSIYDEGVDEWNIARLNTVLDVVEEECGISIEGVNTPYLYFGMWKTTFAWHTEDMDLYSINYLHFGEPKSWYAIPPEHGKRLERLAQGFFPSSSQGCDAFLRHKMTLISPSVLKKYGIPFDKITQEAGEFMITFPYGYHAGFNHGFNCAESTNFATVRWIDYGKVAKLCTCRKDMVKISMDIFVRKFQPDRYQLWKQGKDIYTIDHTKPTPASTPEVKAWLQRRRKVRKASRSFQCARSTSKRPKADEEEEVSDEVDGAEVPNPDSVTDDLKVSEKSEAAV
Pemphigus Ab inh = human desmoglein-3 autoantibody binding inhibition; P32926; AID 588358; DSG3-coupled beads, scFv-anti-DSG3-GFP binding, flow cytometry; stronger effect = lower value; 0.48% of 310,000 active; binding (percent of control), % at 10 µM;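 active means binding more than 3 SD below its plate's average and above zero; inconclusive means below that plate limit but binding exactly zero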;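 further: hits lower antibody fragment binding to DSG3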
T cell modulator = T cell immune modulators affecting CD8 T cell-vesicle binding | 2C CD8+ T cell-vesicle binding, flow cytometry; stronger effect = lower value | response (vesicle binding), % at 7 µM | 0.068% of 330,000 active | AID 2052;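 active means response, share of CD8 T cells binding vesicles, and their 90th percentile fluorescence all below set limits, cut at about 80% in these data, passing the limit was not always enough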;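 further: values below 100% mean blocked vesicle binding to the CD8+ T cells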
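System: murine 2C transgenic CD8+ T lymphocytes; also added: QL9-loaded Drosophila micro-vesicles; times: binding 1.5 h at 37 °C; measured by: flow cytometry, PE anti-B7-1 (FL2) versus Alexa647 anti-CD8 (FL8), PFA-fixed; control set: Peptide-free naked vesicles (low) and QL9 vesicles with 0.7% DMSO vehicle (high)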
Arr AP2 block = human beta-arrestin and AP2 interaction inhibition | FITC-arrestin peptide / GST-AP2 beads, flow cytometry; AP2 beta2 appendage carries R879A mutation | inhibition, % at 10 µM | 0.31% of 340,000 active;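 active means inhibition above a set limit, near 3 SD of compounds lacking own fluorescence, cut at about 54% in these data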
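Material – GST-tagged AP2 beta2-adaptin appendage (R879A) on 4 µm glutathione beads · Probe or stimulus – fluorescein-tagged arrestin peptide at 50 nM final · Timing – 12 min plus 1 h, RT · Detection – bead flow cytometry, FITC channel · Read-out basis – inhibition as reduced fluorescein signal on beads, percent · Medium – PBS plus Tween 20 (0.05%) and BSA (0.1%)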
HDAC3 inh = blocks human histone deacetylase 3. inhibition, % at 8.3 µM. recombinant HDAC3, fluorogenic peptide/trypsin coupled, fluorescence. 0.15% of 320,000 active. O15379. AID 2718; in the data active means inhibition above about 26%, passing the limit was not always enough; inconclusive means no clear call, values can overlap the other calls
Hits are given with their value; i = inactive; ? = inconclusive; nt = not tested or not shown; + = active, no number. Compounds with a hit are over-represented: about 1.6% of the library has one in this group of screens.

SMILES | LANA-H2B inh | GASC-1 inh | Pemphigus Ab inh | T cell modulator | Arr AP2 block | HDAC3 inh
OCC1(CCCc2ccccc2)CCN(Cc2cnc(N3CCOCC3)s2)CC1 | i | i | i | i | i | i
COCCN1C(=O)C(=O)/C(=C(/O)c2cccc(OC)c2)C1c1ccc(C)o1 (stereo not drawn) | i | i | i | 74.8 | i | i
CCN(CC)c1nc2ccccc2nc1C(C#N)C(=O)NCCCOC (stereo not drawn) | i | nt | i | i | i | i
O=C1CS/C(=N/N=C/c2ccncc2)N1 | i | i | 81 | i | i | i
O=C(COc1ccc([N+](=O)[O-])cc1)Nc1ccc(N2CCN(C(=O)c3ccco3)CC2)cc1 | 28 | ? | i | i | i | i
CC1=C2C3OC(=O)C(C)C3CCC2(C)C=CC1=NO (stereo not drawn) | nt | nt | i | nt | i | nt
O=C(OCc1nnc(-c2ccccc2)o1)c1cc([N+](=O)[O-])ccc1Cl | i | i | 71 | i | i | i
Cc1cc(NC(=O)c2cnn3c(C(F)F)cc(C4CC4)nc23)no1 | i | i | i | i | i | i
CCCCc1cc(=O)oc2cc(C)cc(OCC(=O)Nc3ccccn3)c12 | i | i | 3.8 | i | i | i
CC(C)CCN(C(=O)C1=COCCO1)c1c(N)n(Cc2ccccc2)c(=O)[nH]c1=O | i | 75 | i | i | i | i
CSc1nc2ccc(NC(=O)c3cccs3)cc2s1 | i | i | 28 | i | i | i
CCN(CC)S(=O)(=O)c1ccc(NC(=O)c2ccc(N(C)S(C)(=O)=O)cc2)cc1 | i | i | nt | i | i | i
COc1ccc(Br)cc1S(=O)(=O)Nc1ncn[nH]1 | i | i | nt | i | i | i
CC(C)(C)OC(=O)NCCCC[C@H](NC(=O)c1[nH]cnc1C(=O)Nc1ccc(Cl)cc1)C(=O)OC(C)(C)C | i | i | i | i | nt | ?
COc1cc(OC)c(C(=O)OCC(=O)NCCC2=CCCCC2)cc1OC | i | i | i | i | i | i
COc1cccc(Sc2nc(-c3ccccc3)ncc2S(C)(=O)=O)c1 | i | i | i | i | i | i
O=[N+]([O-])c1cccnc1Oc1ccc(F)cc1F | i | i | i | i | i | i
CCn1c(SCC(=O)Nc2ccccc2)nc2c(c1=O)SCC2 | nt | nt | i | nt | nt | nt
COc1ccc(CNC(=O)C2CCN(S(=O)(=O)c3cccc4nonc34)CC2)cc1 | i | i | nt | i | i | i
C[C@H](NC(=O)c1nc[nH]c1C(=O)N[C@@H](Cc1ccccc1)C(=O)OC(C)(C)C)c1ccccc1 | i | i | i | i | i | 28.1
CC(C)(C)OC(=O)[C@H](Cc1ccccc1)NC(=O)c1nc[nH]c1C(=O)N[C@@H](CCCCN)C(=O)OC(C)(C)C | i | i | i | i | i | i
COc1ccc(CNC(=O)CN(C(=O)CCC(=O)Nc2ccccn2)c2ccc3c(c2)OCO3)cc1 | i | i | i | i | i | i
O=Cc1ccc2ccc3cccnc3c2n1 | i | i | i | i | i | i
CCOC(=O)NC1(C(F)(F)F)N=C(c2ccccc2)NC1=O (stereo not drawn) | 14 | i | ? | i | i | i
CN(C(=O)CSc1nnc(C(F)(F)F)n1C)c1c(N)n(Cc2ccccc2)c(=O)[nH]c1=O | nt | nt | i | nt | nt | nt
SMILES | LANA-H2B inh | GASC-1 inh | Pemphigus Ab inh | T cell modulator | Arr AP2 block | HDAC3 inh
O=C(Nc1ccccc1)c1ccccc1CCc1ccccc1 | 23 | i | i | i | i | i
C=CCn1c(N2CCN(c3ccc(OC)cc3)CC2)nc2c1c(=O)[nH]c(=O)n2C | i | i | -12 | i | i | i
COc1ccc(S(=O)(=O)n2nc(OC(=O)c3cccs3)cc2NC(=O)c2cccs2)cc1 | i | i | i | i | i | 46.3
CC(C)C[C@H](NC(=O)c1nc[nH]c1C(=O)N[C@@H](CCCCNC(=O)OC(C)(C)C)C(=O)OC(C)(C)C)C(=O)OC(C)(C)C | i | i | i | i | i | i
CC(=O)C[C@H](O)CC(=O)[C@@H]1OC(=O)CCCCCc2ccccc21 | i | i | i | i | i | i
O=C(Nc1ccc(Br)cc1)c1cccc2c1C(=O)N(C1CCCCC1)C2 | i | i | i | i | i | i
Cc1[nH]c(-c2ccco2)nc1C(=O)O | 15 | i | i | i | i | i
COc1ccc(N2CCN(C(=O)CSc3nnc(-c4ccco4)n3C)CC2)cc1 | i | 64 | nt | i | nt | i
COc1ccc(CN2CCCCC2C)c(C)c1C (stereo not drawn) | i | 50 | i | i | i | i
O=C(NCc1ccccn1)c1ccccc1OCc1ccccc1Cl | nt | nt | i | nt | nt | nt
C=CCN1C(=O)/C(=C2\SC(N3CCOCC3)=NC2=O)c2cc(Br)ccc21 | 19.1 | i | i | i | i | i
CC(C)C[C@H](NC(=O)c1nc[nH]c1C(=O)NCC(=O)OCc1ccccc1)C(=O)OCc1ccccc1 | i | i | i | i | i | 28.5
Cc1cc([N+](=O)[O-])nn1CC(=O)NC1CCCCC1 | 19.5 | i | i | i | i | i
COc1ccc(C(=O)N2CCOC2CNC(=O)C(=O)NCCc2ccccc2OC)cc1 (stereo not drawn) | i | i | i | i | i | i
Cc1ccc2nc(NC(=O)c3ccc4ncsc4c3)sc2c1 | i | i | -6.3 | i | i | i
COc1cccc(OCc2cc(/C=N/Nc3ccc(C(=O)O)cc3)ccc2OC)c1 | i | i | 61.2 | i | i | i
O=C(CC1C[C@H](C(=O)N2CCCCC2)[C@@]2(CCc3ccccc3)c3[nH]c4ccccc4c3CCN2C1=O)NCCCn1ccnc1 (stereo partly drawn) | i | i | i | i | i | i
O=C1C2C3C=CC(C4CC34)C2C(=O)N1CCCCN1CCN(c2ccc(F)cc2)CC1 (stereo not drawn) | i | i | nt | i | i | i
Cc1ccc(N(C(=O)CCC(=O)Nc2ccccn2)C(C(=O)NC(C)C)c2ccc(F)cc2)cc1 (stereo not drawn) | 18 | i | i | i | i | i
O=C(Nc1ccc(O)cc1)c1ccc2c(c1)C(=O)N(Cc1cccnc1)C2=O | i | i | i | i | i | i
COc1ccc(Cc2nnc(SCC(=O)NC(C)c3ccccc3)o2)cc1 (stereo not drawn) | i | i | i | i | i | i
CCCC(C)NC(=O)c1ccc(F)cc1 (stereo not drawn) | i | i | 27 | i | i | i
COc1ccc(N(CC(=O)Nc2ccccc2C)S(=O)(=O)c2ccccc2[N+](=O)[O-])c(OC)c1 | i | i | 24 | i | i | i
CC(=O)c1ccc(NC(=O)c2cn(-c3ccccc3)nc2-c2ccncc2)cc1 | i | i | 69.1 | i | i | i
C/C=C/c1ccc(OCCCCN2CCN(CC)CC2)c(OC)c1 | i | i | i | i | i | i
Cc1nc2ccc(C(=O)N/N=C/c3cc([N+](=O)[O-])ccc3O)cc2[nH]1 | i | 57.6 | i | i | i | i
